Measured values published in ChEMBL document CHEMBL3351472, “Synthesis and Biological Activity of 25-Hydroxy-2-methylene-vitamin D3 analogues monohydroxylated in the A-ring” (J Med Chem, 2014).

What was measured:
[1] = molecular target: T1, Vitamin D3 receptor (Rattus norvegicus) (UniProt P13053); assay: Ratio of 1alpha,25-(OH)2D3 Ki to compound Ki for full-length recombinant rat vitamin D receptor after 30 mins by liquid scintillation counting
T1 sequence (whole entry): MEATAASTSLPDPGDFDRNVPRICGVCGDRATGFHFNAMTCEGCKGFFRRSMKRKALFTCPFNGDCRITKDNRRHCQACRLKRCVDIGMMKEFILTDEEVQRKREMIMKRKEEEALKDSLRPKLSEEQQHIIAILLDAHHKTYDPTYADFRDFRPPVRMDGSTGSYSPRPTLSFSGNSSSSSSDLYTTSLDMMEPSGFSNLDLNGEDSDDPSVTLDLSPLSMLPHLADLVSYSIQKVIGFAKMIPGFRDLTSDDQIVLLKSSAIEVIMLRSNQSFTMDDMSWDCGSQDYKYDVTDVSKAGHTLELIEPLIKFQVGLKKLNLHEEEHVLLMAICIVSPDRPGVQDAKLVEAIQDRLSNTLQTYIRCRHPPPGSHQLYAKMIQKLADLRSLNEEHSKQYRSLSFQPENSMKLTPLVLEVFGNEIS
Outline: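 Competitive binding to VDR was run against radiolabeled 1α,25-(OH)₂D₃ at 1 nM. […] Duplicate determinations were made on two separate occasions. Each value is the mean of the 1α,25-(OH)₂D₃ Ki divided by the analogue Ki.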

HL-60 = assay: Ratio of 1alpha,25-(OH)2D3 ED50 to compound ED50 for induction of human HL60 cell differentiation by nitro blue tetrazolium reduction assay; type: functional
Outline: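 HL-60 promyelocytes were scored for maturation to monocytes as the percentage of cells reducing nitro blue tetrazolium. ED₅₀, the concentration giving 50% maturation, was taken from dose−response curves. The experiment was run in duplicate twice. Each value is the mean of the 1α,25-(OH)₂D₃ ED₅₀ divided by the analogue ED₅₀.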

[2] = molecular target: T1, Vitamin D3 receptor (Rattus norvegicus); assay: Ratio of 1alpha,25-(OH)2D3 ED50 to compound ED50 for VDR-mediated 24-hydroxylase gene expression in rat ROS 17/2.8 cells after 16 hrs by luciferase reporter assay; type: cell-based
Outline: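 Rat osteosarcoma cells stably transfected with a 24-hydroxylase gene reporter plasmid were used as a transcription assay. ED₅₀ is the concentration raising luciferase activity by 50%, taken from dose−response curves. Each value is the ratio of the 1α,25-(OH)₂D₃ ED₅₀ to the analogue ED₅₀.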

Rattus norvegicus [3] = assay: Effect on bone calcium mobilization in weanling Sprague-Dawley rat assessed as serum calcium level at 87 pmol/day, ip administered as 4 consecutive daily doses measured 24 hrs after last dose (reference value: 4.2 to 4.9 mg/dL); type: functional
Rattus norvegicus [4] = assay: Effect on bone calcium mobilization in weanling Sprague-Dawley rat assessed as serum calcium level at 780 pmol/day, ip administered as 4 consecutive daily doses measured 24 hrs after last dose (reference value: 4.2 to 4.9 mg/dL); type: functional
Rattus norvegicus [5] = assay: Effect on bone calcium mobilization in weanling Sprague-Dawley rat assessed as serum calcium level at 7020 pmol/day, ip administered as 4 consecutive daily doses measured 24 hrs after last dose (reference value: 4.2 to 4.9 mg/dL); type: functional
Rattus norvegicus [6] = assay: Effect on intestinal calcium transport in weanling Sprague-Dawley rat assessed as increase in ratio of serosal to mucosal calcium level at 780 pmol/day, ip administered as 4 consecutive daily doses measured 24 hrs after last dose; type: functional
Rattus norvegicus [7] = assay: Effect on intestinal calcium transport in weanling Sprague-Dawley rat assessed as increase in ratio of serosal to mucosal calcium level at 87 pmol/day, ip administered as 4 consecutive daily doses measured 24 hrs after last dose; type: functional
Rattus norvegicus [8] = assay: Effect on intestinal calcium transport in weanling Sprague-Dawley rat assessed as increase in ratio of serosal to mucosal calcium level at 7020 pmol/day, ip administered as 4 consecutive daily doses measured 24 hrs after last dose; type: functional
Rattus norvegicus [9] = assay: Effect on intestinal calcium transport in weanling Sprague-Dawley rat assessed as increase in ratio of serosal to mucosal calcium level at 35100 pmol/day, ip administered as 4 consecutive daily doses measured 24 hrs after last dose; type: functional
Rattus norvegicus [10] = assay: Effect on bone calcium mobilization in weanling Sprague-Dawley rat assessed as serum calcium level at 35100 pmol/day, ip administered as 4 consecutive daily doses measured 24 hrs after last dose (reference value: 4.2 to 4.9 mg/dL); type: functional
Rattus norvegicus [11] = assay: Effect on bone calcium mobilization in weanling Sprague-Dawley rat assessed as serum calcium level at 32 pmol/day, ip administered as 4 consecutive daily doses measured 24 hrs after last dose (reference value: 4.2 to 4.9 mg/dL); type: functional
Rattus norvegicus [12] = assay: Effect on intestinal calcium transport in weanling Sprague-Dawley rat assessed as increase in ratio of serosal to mucosal calcium level at 32 pmol/day, ip administered as 4 consecutive daily doses measured 24 hrs after last dose; type: functional

| Ratio Ki [1] | Ratio ED50 [2] | SMILES | Ratio ED50 (HL-60) | Activity (Rattus norvegicus [3]) [mg/dL] | Activity (Rattus norvegicus [4]) [mg/dL] | Activity (Rattus norvegicus [5]) [mg/dL] | Ratio (Rattus norvegicus [6]) | Ratio (Rattus norvegicus [7]) | Ratio (Rattus norvegicus [8]) | Ratio (Rattus norvegicus [9]) | Activity (Rattus norvegicus [10]) [mg/dL] | Activity (Rattus norvegicus [11]) [mg/dL] | Ratio (Rattus norvegicus [12]) |
| --- | --- | --- | --- | --- | --- | --- | --- | --- | --- | --- | --- | --- | --- |
| 0.05 | 0.0005 | C=C1CC(=C)[C@H](O)C/C1=C/C=C1\CCC[C@]2(C)[C@@H]([C@H](C)CCCC(C)(C)O)CC[C@@H]12 | 0.005 | 4.4 | 5.4 | 8.2 | 9.4 | 5.7 | 10.2 | 9.7 |  |  |  |
| 0.2 | 0.7 | C=C1CC/C(=C/C=C2\CCC[C@]3(C)[C@@H]([C@H](C)CCCC(C)(C)O)CC[C@@H]23)C[C@H]1O | 2.2 |  |  |  |  |  |  |  |  |  |  |
| 0.25 | 1 | C=C1CC/C(=C/C=C2\CCC[C@]3(C)[C@@H]([C@H](C)CCCC(C)(C)O)CC[C@@H]23)C(=C)[C@H]1O | 2 | 4.5 | 5.9 | 8.8 | 11.8 | 8.5 | 9.8 | 11.3 | 8.2 |  |  |
| 0.01 | 0.001 | C=C1CC[C@H](O)C/C1=C/C=C1\CCC[C@]2(C)[C@@H]([C@H](C)CCCC(C)(C)O)CC[C@@H]12 [CALCIFEDIOL ANHYDROUS] | 0.001 |  |  |  |  |  |  |  |  |  |  |
|  |  | C=C1/C(=C\C=C2/CCC[C@]3(C)[C@@H]([C@H](C)CCCC(C)(C)O)CC[C@@H]23)C[C@@H](O)C[C@@H]1O [CALCITRIOL] |  | 5 | 7.5 |  |  |  |  |  |  |  |  |
| 0.02 | 0.001 | C=C1CC/C(=C\C=C2/CCC[C@]3(C)[C@@H]([C@H](C)CCCC(C)(C)O)CC[C@@H]23)C[C@H]1O | 0.01 |  |  |  |  |  |  |  |  |  |  |
| 0.1 | 0.07 | C=C1CC/C(=C\C=C2/CCC[C@]3(C)[C@@H]([C@@H](C)CCCC(C)(C)O)CC[C@@H]23)C[C@H]1O | 0.07 |  |  |  |  |  |  |  |  |  |  |
| 0.33 | 0.2 | C=C1CC(=C)[C@H](O)C/C1=C/C=C1\CCC[C@]2(C)[C@@H]([C@@H](C)CCCC(C)(C)O)CC[C@@H]12 | 0.22 | 4.8 | 7.5 |  | 14.3 | 9.8 |  |  |  | 4.3 | 9 |
| 0.33 | 1 | C=C1CC/C(=C/C=C2\CCC[C@]3(C)[C@@H]([C@@H](C)CCCC(C)(C)O)CC[C@@H]23)C(=C)[C@H]1O | 4 | 4.9 | 9.7 |  | 12.6 | 10.2 |  |  |  | 4.8 | 7.9 |
| 1 | 29 | C=C1[C@H](O)CC(=C/C=C2\CCC[C@]3(C)[C@@H]([C@@H](C)CCCC(C)(C)O)CC[C@@H]23)C[C@H]1O [DP001] | 25 |  |  |  |  |  |  |  |  |  |  |
| 0.5 | 2 | C=C1CC/C(=C/C=C2\CCC[C@]3(C)[C@@H]([C@@H](C)CCCC(C)(C)O)CC[C@@H]23)C[C@H]1O | 2.5 |  |  |  |  |  |  |  |  |  |  |
